What was measured:
Assay type in all cases: functional
HL-60(TB) = experiment: Cytotoxicity against human HL-60(TB) cells assessed as cell growth at 100 uM after 48 hrs by sulforhodamine B assay; details: HL-60, 48 h, read-out: Activity
In short: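 NCI five-dose screen on the HL-60(TB) leukaemia line, grown in RPMI 1640 with 5% FBS and 2 mM L-glutamine and plated for 24 h before dosing. DMSO stocks were diluted in medium. Cells were exposed 48 h at 37 °C, then settled cells were fixed in 16% TCA (final) and stained with SRB, absorbance 515 nm. Percent growth = (Ti−Tz)/(C−Tz)×100, or (Ti−Tz)/Tz×100 when Ti<Tz.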

COLO 205 = experiment: Cytotoxicity against human COLO205 cells assessed as cell growth at 1 uM after 48 hrs by sulforhodamine B assay; details: COLO 205, 48 h, read-out: Activity
In short: (§1)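 NCI-60 five-dose screen. Cells were grown in RPMI 1640 with 5% FBS and 2 mM L-glutamine and preincubated 24 h. Compound (DMSO stock) was tested at 0.01, 0.1, 1, 10 and 100 µM for 48 h at 37 °C. Cells were fixed in situ with cold TCA (final 10%) and stained with 0.4% SRB. A515 was read, and percent growth was calculated against time-zero and control plates.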

SK-MEL-5 = experiment: Cytotoxicity against human SK-MEL-5 cells assessed as cell growth at 1 uM after 48 hrs by sulforhodamine B assay; details: SK-MEL-5, 48 h, read-out: Activity
NCI-H522 [1] = experiment: Cytotoxicity against human NCI-H522 cells assessed as cell growth at 0.01 uM after 48 hrs by sulforhodamine B assay; details: NCI-H522, 48 h, read-out: Activity
ACHN = experiment: Cytotoxicity against human ACHN cells assessed as cell growth at 0.01 uM after 48 hrs by sulforhodamine B assay; details: read-out: Activity; in short: as §1
SW-620 [2] = experiment: Cytotoxicity against human SW620 cells assessed as cell growth at 0.01 uM after 48 hrs by sulforhodamine B assay; details: SW-620, 48 h, read-out: Activity
SR = experiment: Cytotoxicity against human SR cells assessed as cell growth at 0.01 uM after 48 hrs by sulforhodamine B assay; details: read-out: Activity
NCI-H322M = experiment: Cytotoxicity against human NCI-H322M cells assessed as cell growth at 1 uM after 48 hrs by sulforhodamine B assay; details: read-out: Activity
MDA-MB-468 = experiment: Cytotoxicity against human MDA-MB-468 cells assessed as cell growth at 0.01 uM after 48 hrs by sulforhodamine B assay; details: MDA-MB-468, 48 h, read-out: Activity
NCI/ADR-RES [3] = experiment: Cytotoxicity against human NCI/ADR-RES cells assessed as cell growth at 0.1 uM after 48 hrs by sulforhodamine B assay; details: read-out: Activity
PC-3 = experiment: Cytotoxicity against human PC3 cells assessed as cell growth at 0.1 uM after 48 hrs by sulforhodamine B assay; details: PC-3, 48 h, read-out: Activity
HOP-62 = experiment: Cytotoxicity against human HOP62 cells assessed as cell growth at 10 '-5 M after 48 hrs by sulforhodamine B assay; details: HOP-62, 48 h, read-out: Activity
In short: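 Primary one-dose screen across the NCI 60-line panel at 10 µM. Cells were grown in RPMI 1640 with 5% FBS and 2 mM L-glutamine and held 24 h before drug. Drug was diluted from a DMSO concentrate. Exposure was 48 h at 37 °C, 5% CO2. Cells were fixed with TCA and stained with SRB, with absorbance read at 515 nm. Percent growth was calculated against time-zero and untreated control.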

SN12C [4] = experiment: Cytotoxicity against human SN12C cells assessed as cell growth at 10 '-5 M after 48 hrs by sulforhodamine B assay; details: read-out: Activity
MDA-MB-231 = experiment: Cytotoxicity against human MDA-MB-231 cells assessed as cell growth at 10 uM after 48 hrs by sulforhodamine B assay; details: MDA-MB-231, 48 h, read-out: Activity
SN12C [5] = experiment: Cytotoxicity against human SN12C cells assessed as cell growth at 100 uM after 48 hrs by sulforhodamine B assay; details: read-out: Activity
CAKI-1 = experiment: Cytotoxicity against human Caki1 cells assessed as cell growth at 10 '-5 M after 48 hrs by sulforhodamine B assay; details: CAKI-1, 48 h, read-out: Activity
In short: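 Primary NCI-60 single-dose screen at 10 µM. Cells were grown in RPMI 1640 with 5% FBS and 2 mM L-glutamine and plated 24 h before drug addition. Compound was solubilized in DMSO, then exposed for 48 h at 37 °C under 5% CO2. Cells were TCA-fixed and stained with SRB, and absorbance was read at 515 nm. Growth was expressed relative to time-zero and untreated controls.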

NCI-H522 [6] = experiment: Cytotoxicity against human NCI-H522 cells assessed as cell growth at 0.1 uM after 48 hrs by sulforhodamine B assay; details: NCI-H522, 48 h, read-out: Activity
TK-10 [7] = experiment: Cytotoxicity against human TK10 cells assessed as cell growth at 10 uM after 48 hrs by sulforhodamine B assay; details: TK-10, 48 h, read-out: Activity
NCI-H522 [8] = experiment: Cytotoxicity against human NCI-H522 cells assessed as cell growth at 100 uM after 48 hrs by sulforhodamine B assay; details: NCI-H522, 48 h, read-out: Activity
NCI/ADR-RES [9] = experiment: Cytotoxicity against human NCI/ADR-RES cells assessed as cell growth at 10 '-5 M after 48 hrs by sulforhodamine B assay; details: read-out: Activity
OVCAR-4 = experiment: Cytotoxicity against human OVCAR4 cells assessed as cell growth at 10 uM after 48 hrs by sulforhodamine B assay; details: OVCAR-4, 48 h, read-out: Activity
NCI-H522 [10] = experiment: Cytotoxicity against human NCI-H522 cells assessed as cell growth at 10 '-5 M after 48 hrs by sulforhodamine B assay; details: NCI-H522, 48 h, read-out: Activity
UO-31 = experiment: Cytotoxicity against human UO31 cells assessed as cell growth at 10 '-5 M after 48 hrs by sulforhodamine B assay; details: UO-31, 48 h, read-out: Activity
UACC-257 = experiment: Cytotoxicity against human UACC257 cells assessed as cell growth at 1 uM after 48 hrs by sulforhodamine B assay; details: UACC-257, 48 h, read-out: Activity
U-251 = experiment: Cytotoxicity against human U251 cells assessed as cell growth at 100 uM after 48 hrs by sulforhodamine B assay; details: U-251, 48 h, read-out: Activity
SW-620 [11] = experiment: Cytotoxicity against human SW620 cells assessed as cell growth at 100 uM after 48 hrs by sulforhodamine B assay; details: SW-620, 48 h, read-out: Activity
TK-10 [12] = experiment: Cytotoxicity against human TK10 cells assessed as cell growth at 1 uM after 48 hrs by sulforhodamine B assay; details: TK-10, 48 h, read-out: Activity
LOX IMVI = experiment: Cytotoxicity against human LOXIMVI cells assessed as cell growth at 0.1 uM after 48 hrs by sulforhodamine B assay; details: read-out: Activity

`Cc1ccc2nc(Nc3c(C)cccc3C)sc2c1` gave a growth at 100 µM (HL-60(TB)) of 53%, a growth at 1 µM (COLO 205) of 82% and a growth at 1 µM (SK-MEL-5) of 66%. It also gave a growth at 0.01 µM (NCI-H522 [1]) of 85%, a growth at 0.01 µM (ACHN) of 97% and a growth at 0.01 µM (SW-620 [2]) of 97%. It also gave a growth at 0.01 µM (SR) of 98%, a growth at 1 µM (NCI-H322M) of 91% and a growth at 0.01 µM (MDA-MB-468) of 88%. The growth at 0.1 µM (NCI/ADR-RES [3]) was 93%, the growth at 0.1 µM (PC-3) was 94% and the growth at 10 µM (HOP-62) was 45.7%. It also gave a growth at 10 µM (SN12C [4]) of 50%, a growth at 10 µM (MDA-MB-231) of 22% and a growth at 100 µM (SN12C [5]) of 52%. The growth at 10 µM (CAKI-1) was 22.1%, the growth at 0.1 µM (NCI-H522 [6]) was 85% and the growth at 10 µM (TK-10 [7]) was 71%. For the same molecule, the growth at 100 µM (NCI-H522 [8]) was 34%, the growth at 10 µM (NCI/ADR-RES [9]) was 4.04% and the growth at 10 µM (OVCAR-4) was 55%. It also gave a growth at 10 µM (NCI-H522 [10]) of 19.7%, a growth at 10 µM (UO-31) of 43.7% and a growth at 1 µM (UACC-257) of 83%. The growth at 100 µM (U-251) was 31%, the growth at 100 µM (SW-620 [11]) was 45% and the growth at 1 µM (TK-10 [12]) was 82%. The growth at 0.1 µM (LOX IMVI) was 93%.

Molecule `Clc1cccc(Cl)c1Nc1nc2cccc(Cl)c2s1` has a growth at 100 µM (HL-60(TB)) of -57%, a growth at 1 µM (COLO 205) of 74% and a growth at 1 µM (SK-MEL-5) of 50%. It also gave a growth at 0.01 µM (NCI-H522 [1]) of 88%, a growth at 0.01 µM (ACHN) of 99% and a growth at 0.01 µM (SW-620 [2]) of 97%. The growth at 0.01 µM (SR) was 100%, the growth at 1 µM (NCI-H322M) was 76% and the growth at 0.01 µM (MDA-MB-468) was 89%. For the same molecule, the growth at 0.1 µM (NCI/ADR-RES [3]) was 87%, the growth at 0.1 µM (PC-3) was 81% and the growth at 10 µM (HOP-62) was -38.2%. For the same molecule, the growth at 10 µM (SN12C [4]) was -71.5%, the growth at 10 µM (MDA-MB-231) was -93% and the growth at 100 µM (SN12C [5]) was -84%. It also gave a growth at 10 µM (CAKI-1) of -10.6%, a growth at 0.1 µM (NCI-H522 [6]) of 86% and a growth at 10 µM (TK-10 [7]) of -86%. For the same molecule, the growth at 100 µM (NCI-H522 [8]) was -49%, the growth at 10 µM (NCI/ADR-RES [9]) was -37.3% and the growth at 10 µM (OVCAR-4) was -90%. The growth at 10 µM (NCI-H522 [10]) was -64%, the growth at 10 µM (UO-31) was -55.1% and the growth at 1 µM (UACC-257) was 68%. For the same molecule, the growth at 100 µM (U-251) was -50%, the growth at 100 µM (SW-620 [11]) was -82% and the growth at 1 µM (TK-10 [12]) was 59%. The growth at 0.1 µM (LOX IMVI) was 89%.

— ChEMBL document CHEMBL2040734, “Benzothiazoles: search for anticancer agents” (2012)
